Results of several laboratories.
≈ marks a conversion by molar mass, not a printed value.
Organism: Enterococcus faecalis

`CCCCCCCCCCCCCCCC(=O)NS(=O)(=O)Oc1ccc(C)cc1` gave an MIC of 12.5 µg/mL (≈ 29.4 µM) (microbial growth, broth dilution; ATCC33186).
With `C=C(NC(=O)C(=C)NC(=O)c1csc(C2=N[C@@H]3c4csc(n4)[C@H]4NC(=O)c5csc(n5)[C@H]([C@](C)(O)[C@@H](C)O)NC(=O)[C@H]5CSC(=N5)/C(=C/C)NC(=O)[C@H]([C@@H](C)O)NC(=O)c5csc(n5)[C@]3(CC2)NC(=O)[C@H](C)NC(=O)C(=C)NC(=O)[C@H](C)NC(=O)[C@H]([C@@H](C)CC)N[C@@H]2C=Cc3c([C@H](C)O)cc(nc3[C@H]2O)C(=O)O[C@@H]4C)n1)C(N)=O` the MIC was 0.12 µg/mL (≈ 0.0721 µM) (microbial growth; VRE).
The MIC of `CCCCCCCC/C=C\CCCCCCCC(=O)C(F)(F)P(=O)(O)O` is reported as 6.25 µg/mL (≈ 15.8 µM) (microbial growth; ATCC33186).
The IC50 of `CC(C)CCCCCCCCCCCCCCCc1cc(O)cc(O)c1` is reported as 15.3 µM (microbial growth; ATCC29212).
The MIC of `CCCCCCCCCCCCCCCC(=O)NS(=O)(=O)OC1CCN(C(=O)OC(C)(C)C)CC1` is reported as 25 µg/mL (≈ 48.2 µM) (microbial growth, broth dilution; ATCC33186).
With `CC(C)C(C)CCCCCCCCCCCc1cc(O)cc(O)c1` (stereo not shown) the IC50 was 13.2 µM (microbial growth; ATCC29212).
The MIC50 of `ONCc1cc(F)cc(F)c1` is reported as under 80 µg/mL (microbial growth; ATCC19433; 8 h).
For `COc1ccc(OS(=O)(=O)NC(=O)CCCCc2ccccc2)cc1`, the MIC was over 200 µg/mL (microbial growth; ATCC33186).
`CC(C)CCCCCCCCCCCCCCc1cc(O)cc(O)c1` has an IC50 of 16.9 µM (microbial growth; ATCC29212).
`CCCCCCCC(=O)CP(=O)(O)O` gave an MIC of over 200 µg/mL (microbial growth; ATCC33186).
`CC1(C)S[C@@H]2[C@H](NC(=O)[C@H](N)c3ccccc3)C(=O)N2[C@H]1C(=O)O` has an inhibition zone of 26 mm (microbial growth, well diffusion; ATCC29212; 60000 µg/mL).
With `O=C(CCCCc1ccccc1)CP(=O)(O)O` the MIC was over 200 µg/mL (microbial growth; ATCC33186).
`CC1(C)S[C@@H]2[C@H](NC(=O)COc3ccccc3)C(=O)N2[C@H]1C(=O)O` gave an MBC of over 128 µg/mL (microbial killing; drug-resistant strain, clinical isolate).
